Results gathered from unrelated publications.
Lines come from different studies, so protocols differ.
PTGS1: Prostaglandin G/H synthase 1 (PTGS1, Ovis aries, UniProt P05979)
Organic anion transporter 3: Organic anion transporter 3 (Mus musculus, UniProt O88909)

SMILES | target | assay | conditions | quantity | value
N=c1c[n+](N2CCOCC2)[n-]o1 | NAD-dependent protein deacetylase sirtuin-3, mitochondrial (SIRT3, Homo sapiens, UniProt Q9NTG7) | enzyme activity, inhibitor | – | IC50 | 35 µM
COc1ccc(-c2csc(=NN=Cc3c(C)ccc(C(C)C)c3O)n2-c2ccccc2Cl)cc1 | PTGS1 | enzyme activity, inhibitor, absorbance | – | IC50 | 9.87 µM
Nc1ncnc2c1ncn2[C@@H]1O[C@H](CO)[C@@H](O)[C@H]1O | Organic anion transporter 3 | transporter uptake, inhibitor, radiometric | oocytes | IC50 | 930 µM
CC1(CN)CCN(c2cnc3c(Sc4ccncc4Cl)n[nH]c3n2)CC1 | Tyrosine-protein phosphatase non-receptor type 11 (PTPN11, Homo sapiens, UniProt Q06124) | enzyme activity, inhibitor | – | IC50 | > 100 µM
CC(=O)N[C@H]1C(O)O[C@H](CO)[C@@H](O[C@@H]2O[C@H](CO)[C@H](O)[C@H](O)[C@H]2O)[C@@H]1O (stereo partly shown) | Galectin-7 (LGALS7, Homo sapiens, UniProt P47929) | binding, ITC | – | Kd | 225 µM
O=c1cc(-c2ccc(O)cc2)oc2c([C@@H]3OC[C@H](O)[C@H](O)[C@H]3O)c(O)c([C@@H]3O[C@H](CO)[C@@H](O)[C@H](O)[C@H]3O)c(O)c12 | Calcium/calmodulin-dependent protein kinase type II subunit delta (CAMK2D, Homo sapiens, UniProt Q13557) | binding, SPR | – | Kd | 140 µM
COc1cc(C(=O)OCCCN2CCCN(CCCOC(=O)c3cc(OC)c(OC)c(OC)c3)CC2)cc(OC)c1OC | Equilibrative nucleoside transporter 2 (Homo sapiens, UniProt Q14542) | transporter uptake, inhibitor, radiometric | oocytes | IC50 | 256 µM
COc1ccc(-n2c(-c3ccccc3)csc2=NN=Cc2c(C)ccc(C(C)C)c2O)cc1 | PTGS1 | enzyme activity, inhibitor, absorbance | – | IC50 | 14.3 µM
Cn1c(=O)c2c(ncn2C)n(C)c1=O | Organic anion transporter 3 | transporter uptake, inhibitor, radiometric | oocytes | IC50 | 7.5 µM
CCCC(=O)NCCCN1CCc2c([nH]c3ccc(Cl)cc23)C1 | Sodium-dependent serotonin transporter (SLC6A4, Homo sapiens, UniProt P31645) | transporter uptake, inhibitor | – | IC50 | 96.2 µM
